# Only some compounds are listed: those with a hit (about 2.6% of all), similar ones and a draw of the others.
# MLL AF4-AF9 inh: inhibitors of AF4 peptide binding to AF9, primary screen, biochemical, AlphaScreen, biotin-AF4 peptide, FLAG-AF9, single point; inhibition, % at 10 µM; 0.47% of 350,000 active; AID 651704, 2012;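 active means every replicate reaching a set inhibition limit, whatever the replicate mean, cut at about 25% in these data; inconclusive means mean inhibition reaches that limit but some replicates miss it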;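 further: 0% = plate neutral control median and 100% = total signal loss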
# RAD52 inh: RAD52 DNA annealing inhibitors, primary screen, biochemical, FRET, single point, set 2. DNA repair protein RAD52 homolog (Homo sapiens), P43351. recombinant RAD52 DNA annealing, FRET fluorescence. inhibition, % at 18.7 µM. 0.46% of 360,000 active. AID 651710, 2012;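 active means every replicate showing at least 50% inhibition; inconclusive means mean inhibition at least 50% but not in every replicate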
# INS-1E GSIS act: GLuc luminescence reporter in INS-1E cells, primary screen for activators of glucose-dependent secretion of insulin; INS-1E GLuc reporter insulin secretion, 2-3 h; activation, % at 16.6 µM; 0.61% of 370,000 active;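 active means lowest replicate activation of at least 40%, so every replicate reaches that level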;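 further: 0% = median of neutral control wells and 100% = median of IBMX positive control wells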
# E-selectin induc: E-selectin induction in HUVECs, primary screen, imaging, HUVEC, immunofluorescence imaging, single point; P16581; normalized: neutral wells 0, TNF-alpha wells 100; activation, % at 7.58 µM; 0.37% of 260,000 active;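 active means mean E-selectin-positive cell signal at least 10% of the positive control, reached in at least 60% of replicates, without over 20% cell loss; inconclusive means no rule given, readout overlaps actives, possibly toxicity-flagged; inactive means the rest, including those meeting only one limit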
# Target sequence (P16581 whole entry, looked up): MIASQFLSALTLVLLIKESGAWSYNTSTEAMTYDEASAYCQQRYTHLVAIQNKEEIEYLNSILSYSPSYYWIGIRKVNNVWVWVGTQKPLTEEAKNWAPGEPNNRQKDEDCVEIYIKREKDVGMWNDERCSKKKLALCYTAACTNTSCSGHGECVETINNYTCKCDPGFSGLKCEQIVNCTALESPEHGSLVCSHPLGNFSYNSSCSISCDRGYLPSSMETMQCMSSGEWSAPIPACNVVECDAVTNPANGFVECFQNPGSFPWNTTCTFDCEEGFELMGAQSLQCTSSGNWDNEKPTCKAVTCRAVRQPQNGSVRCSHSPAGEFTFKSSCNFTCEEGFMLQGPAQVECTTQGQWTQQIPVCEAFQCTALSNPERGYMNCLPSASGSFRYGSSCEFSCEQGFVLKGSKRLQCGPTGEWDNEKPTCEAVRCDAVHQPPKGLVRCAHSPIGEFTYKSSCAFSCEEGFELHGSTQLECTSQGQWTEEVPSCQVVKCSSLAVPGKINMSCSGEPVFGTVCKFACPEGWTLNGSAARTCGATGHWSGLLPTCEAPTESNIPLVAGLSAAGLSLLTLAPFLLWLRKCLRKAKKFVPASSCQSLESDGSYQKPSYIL
#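 Test system: HUVEC | Signal: Immunofluorescence imaging | Read-out: Percent E-selectin-positive cells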
# RAD54 inh: inhibitors of human RAD54 branch migration, primary screen, biochemical, fluorescence, single point. DNA repair and recombination protein RAD54-like (Homo sapiens), Q92698. RAD54 Holliday junction branch migration, FAM/BHQ fluorescence. inhibition, % at 10.4 µM. 0.14% of 360,000 active;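 active means mean normalized replicate activity at least 40 and at least half of replicates scoring 40 or more; inconclusive means only one of the two criteria met; inactive means mean below 40 and under half of replicates reaching 40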;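 further: 0% = median of neutral control wells and 100% = median of positive control wells; inhibitors cause a drop in the FAM fluorescence signal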
# rRNA inh HTS: reduced GFP signal of wild-type E. coli, primary screen, bacterial rRNA inhibitor project, GFP/RFP fluorescence, OD600, single point | E. coli WT GFP vs humanized-ribosome RFP mutants, 24 h; active compounds read low; DMSO median 0, no signal -100 | GFP signal change (wild-type ribosome), % (no concentration beside the values) | 1.6% of 350,000 active | AID 720706, 2013;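 active means significant combined selectivity score with lowered wild-type GFP, culture density cut under 30%, mutant RFP and density less affected; inactive means any of these conditions unmet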
# * = called active by the depositor; ? = inconclusive; · = no result shown.
SMILES,MLL AF4-AF9 inh,RAD52 inh,INS-1E GSIS act,E-selectin induc,RAD54 inh,rRNA inh HTS
COc1ccc2c3c(n(C)c2c1)[C@H](CO)NCC31CN(Cc2ccccc2Cl)C1,43*,15,16,0,·,-1
CN(c1ccccc1)S(=O)(=O)c1cccc(NC(=O)CCN2C(=O)C3CCCCC3C2=O)c1 (centres undefined),-10,-10,-24,0,5,-29*
O=c1[nH]c(Cc2ccccc2)nc2scc(-c3ccccc3)c12,·,·,-19,·,-4,·
COc1ccc(/C=N/n2c(C)nc3ccccc3c2=O)cc1,5,-11,-1,31*,0,1
COC(=O)/C(C#N)=C/c1ccc(-c2ccc(S(N)(=O)=O)cc2)o1,9,-64,7,0,39,-27*
Cc1cccc(C2Nc3cccc4cccc(c34)N2)c1,3,-7,11,0,1,12
CN(C)c1ccc(/C(=N\O)C(F)(F)F)cc1,6,-12,-18,·,-3,-31*
CN(c1ccc(C(=O)NCC2CCCO2)cc1)S(C)(=O)=O (centres undefined),3,5,-4,·,-19,2
Cc1ccsc1C(=O)OCC(=O)N(Cc1ccccc1)C(C)C,-2,-9,-11,0,3,-30*
COc1ccc(Br)cc1C(=O)Nc1ccc(NC(=O)c2ccco2)cc1,·,·,2,·,-3,·
CO[C@@H]1CN(C)C(=O)c2ccc(NC(=O)CC(F)(F)F)cc2OC[C@@H](C)N(CC2CC2)C[C@@H]1C,-4,-18,7,0,·,1
CN(c1ccccc1)c1nc(N)c([N+](=O)[O-])c(N2CCOCC2)n1,2,-8,45*,·,·,-3
CC(C)NC(=O)N(C)C[C@H]1Oc2ccc(NC(=O)CCC(F)(F)F)cc2CC(=O)N([C@@H](C)CO)C[C@H]1C,-4,-18,11,55*,8,4
COc1ccccc1-c1nnc(NC(=O)C(C)Sc2nncn2C)s1 (centres undefined),-2,-10,2,·,·,-10
O=S(=O)(Nc1ccccc1Cl)c1ccc(-c2ccccn2)s1,-2,-20,-13,0,-2,-37*
O=C(C[C@H]1C[C@@H]2c3cc(NC(=O)Nc4ccccc4F)ccc3O[C@@H]2[C@H](CO)O1)NCc1ccc(Oc2ccccc2)cc1,1,-17,-5,1,3,-4
O=C(Nc1ccccc1F)N1C[C@H]2[C@@H](c3ccccc31)[C@@H](CO)N2C(=O)C1CCCC1,-1,15,6,0,-14,1
COc1cc(C(=O)ON=C2C3CC4CC(C3)CC2C4)cc(OC)c1OC,-4,-4,-47,·,-4,-22*
CN(CC(=O)Nc1ccccc1Br)C(=O)Cn1[nH]c(=O)c2ccccc2c1=O,0,-1,46,0,-6,10
N#C/C(=N\Nc1ccccc1)C(N)=S,1,-23,-3,·,4,-34
O=C(Nc1cccnc1)/C(N=Nc1cccnc1)=C(\O)c1ccccc1,·,·,75*,·,·,·
CCCOc1ccc2c(c1)C(=NN=C(N)N)c1cc(OCCC)ccc1-2,32*,4,124,1,12,-60
O=C(OCc1ccccc1)c1ccc(NCc2cc(O)ccc2O)cc1,11,-15,-10,-1,·,-36*
COc1ccc(/C=C2\Oc3cc(OCC(N)=O)ccc3C2=O)cc1OC,0,-30,33,0,36,-29*
COc1ccc(C(=O)N/N=C/c2ccc(OC)c(CN3CCCc4ccccc43)c2)cc1,·,·,-23,·,2,·
SMILES,MLL AF4-AF9 inh,RAD52 inh,INS-1E GSIS act,E-selectin induc,RAD54 inh,rRNA inh HTS
C/C=C/c1cnc2c(c1)C(=O)N([C@@H](C)CO)C[C@H](C)[C@@H](CN(C)S(=O)(=O)c1cn(C)cn1)O2,-2,4,23,0,6,4
C[C@@H]1CCCCO[C@@H](CN(C)C(=O)Nc2ccc(F)cc2)[C@H](C)CN([C@H](C)CO)C(=O)c2cc(NC(=O)Nc3ccccc3)ccc2O1,-2,-2,-25,0,1,1
COc1ccc(-c2cn(CC[C@@H]3CC[C@@H](NC(=O)NC(C)C)[C@H](CO)O3)nn2)cc1,1,3,-4,0,2,0
CC(C)CC#Cc1ccc2c(c1)O[C@@H](CN(C)Cc1ccc(F)cc1)[C@H](C)CN([C@H](C)CO)S2(=O)=O,4,8,46*,0,2,-1
CC(C)Sc1nc2c(c(=O)[nH]c(=O)n2C)n1Cc1ccc(Cl)cc1,·,·,77*,·,-13,·
Cc1cc(C)c(C#N)c(SCc2ccccc2)n1,·,·,·,·,-1,·
O=C(NC1CCCC1)c1ccc(Cl)c(S(=O)(=O)N2CCOCC2)c1,-3,-8,47*,·,7,-1
Cc1cc(Cl)ccc1OCCCC(=O)NN,-2,-17,-4,·,-2,3
CCOc1cc(C(c2c(C)[nH][nH]c2=O)c2c(C)[nH][nH]c2=O)ccc1OCc1ccc([N+](=O)[O-])cc1,·,·,·,·,-6,·
CC(C)CC#Cc1ccc2c(c1)O[C@@H](CN(C)Cc1ccncc1)[C@@H](C)CN([C@H](C)CO)S2(=O)=O,3,19,-32,1,-11,-2
CC(C)c1c(O)ccc2c1CC[C@H]1C(C)(C)CCC[C@]21C,5,2,·,3,2,-14*
C[C@H]1CN([C@@H](C)CO)C(=O)Cc2cc(NC(=O)CCCCCC(=O)Nc3ccccc3N)ccc2O[C@H]1CN(C)Cc1ccc(Cl)c(Cl)c1,1,-7,4,75*,-7,-7
COc1ccc(C(=O)NCC(=O)OCC(=O)Nc2sccc2C#N)cc1OC,-2,-44,51*,9,·,-3
COCCn1c(-c2ccc(Cl)cc2)cnc1SCC(=O)NCCc1ccc(OC)c(OC)c1,15,-5,-19,·,·,-22*
